# According to ChEMBL document CHEMBL4033712, “Synthesis and biological evaluation of new C-12(α/β)-(N-) sulfamoyl-phenylamino-14-deoxy-andrographolide derivatives as potent anti-cancer agents” (Bioorg Med Chem Lett, 2017):
# Tests used:
# Type in all cases: functional
# NCI-H522 = assay: Growth inhibition of human NCI-H522 cells incubated for 48 hrs by sulforhodamine B assay; details: NCI-H522, 48 h
# Outline: (§1)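 NCI-60 five-dose screen at 0.01, 0.1, 1, 10 and 100 µM, 48 h incubation, sulforhodamine B end point. GI50 (50% decrease in net growth), TGI (total growth inhibition) and LC50 (net 50% loss of initial cells) taken from log concentration versus % growth inhibition curves.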
# SW-620 = assay: Growth inhibition of human SW620 cells incubated for 48 hrs by sulforhodamine B assay; details: SW-620, 48 h
# Outline: (§2)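 NCI 60 human tumour cell line panel, five-dose study at 0.01, 0.1, 1, 10 and 100 µM, 48 h incubation. Sulforhodamine B protein-binding dye end point. GI50 (50% decrease in net cell growth), TGI (total growth inhibition) and LC50 (net 50% loss of initial cells) read from log concentration versus % growth inhibition curves.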
# Hs-578T = assay: Growth inhibition of human Hs 578T cells incubated for 48 hrs by sulforhodamine B assay; outline: as §1
# NCI-H460 = assay: Growth inhibition of human NCI-H460 cells incubated for 48 hrs by sulforhodamine B assay; details: NCI-H460, 48 h; outline: as §1
# OVCAR-3 = assay: Growth inhibition of human OVCAR3 cells incubated for 48 hrs by sulforhodamine B assay; details: OVCAR-3, 48 h; outline: as §1
# OVCAR-4 = assay: Growth inhibition of human OVCAR4 cells incubated for 48 hrs by sulforhodamine B assay; details: OVCAR-4, 48 h; outline: as §1
# LOX IMVI = assay: Growth inhibition of human LOXIMVI cells incubated for 48 hrs by sulforhodamine B assay; outline: as §1
# BT-549 = assay: Growth inhibition of human BT549 cells incubated for 48 hrs by sulforhodamine B assay; details: BT-549, 48 h; outline: as §1
# HT-29 = assay: Growth inhibition of human HT-29 cells incubated for 48 hrs by sulforhodamine B assay; details: HT-29, 48 h; outline: as §1
# SK-MEL-2 = assay: Growth inhibition of human SK-MEL-2 cells incubated for 48 hrs by sulforhodamine B assay; details: SK-MEL-2, 48 h; outline: as §2
# T47D = assay: Growth inhibition of human T47D cells incubated for 48 hrs by sulforhodamine B assay; outline: as §2
# OVCAR-8 = assay: Growth inhibition of human OVCAR8 cells incubated for 48 hrs by sulforhodamine B assay; details: OVCAR-8, 48 h; outline: as §1
# SR = assay: Growth inhibition of human SR cells incubated for 48 hrs by sulforhodamine B assay; outline: as §2
# SF-295 = assay: Growth inhibition of human SF295 cells incubated for 48 hrs by sulforhodamine B assay; details: SF-295, 48 h; outline: as §2
# ACHN = assay: Growth inhibition of human ACHN cells incubated for 48 hrs by sulforhodamine B assay; outline: as §1
# MDA-MB-468 = assay: Growth inhibition of human MDA-MB-468 cells incubated for 48 hrs by sulforhodamine B assay; details: MDA-MB-468, 48 h; outline: as §1
# UACC-257 = assay: Growth inhibition of human UACC257 cells incubated for 48 hrs by sulforhodamine B assay; details: UACC-257, 48 h; outline: as §2
# CCRF-CEM = assay: Growth inhibition of human CCRF-CEM cells incubated for 48 hrs by sulforhodamine B assay; outline: as §1
# OVCAR-5 = assay: Growth inhibition of human OVCAR5 cells incubated for 48 hrs by sulforhodamine B assay; details: OVCAR-5, 48 h; outline: as §1
# PC-3 = assay: Growth inhibition of human PC3 cells incubated for 48 hrs by sulforhodamine B assay; details: PC-3, 48 h; outline: as §1
# HOP-92 = assay: Anticancer activity against human HOP92 cells assessed as cell growth at 10 uM after 48 hrs by sulforhodamine B assay relative to control; details: HOP-92, 48 h, read-out: Activity
# Outline: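 Single-dose NCI-60 panel screen: compound added at 10 µM and the culture incubated 48 h. The end point was read by protein staining with sulforhodamine B. The value is percent growth of treated cells relative to untreated control cells, reported as a mean graph across the panel.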
# A498 = assay: Growth inhibition of human A498 cells incubated for 48 hrs by sulforhodamine B assay; details: A498, 48 h; outline: as §1
# U-251 = assay: Growth inhibition of human U251 cells incubated for 48 hrs by sulforhodamine B assay; details: U-251, 48 h; outline: as §2
# HL-60(TB) = assay: Growth inhibition of human HL-60(TB) cells incubated for 48 hrs by sulforhodamine B assay; details: HL-60, 48 h
# Outline: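 NCI-60 five-dose screen at 0.01, 0.1, 1, 10 and 100 µM for 48 h, sulforhodamine B read-out. GI50 taken from log concentration versus % growth inhibition curves as the concentration giving 50% decrease in net cell growth.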
# M14 = assay: Growth inhibition of human M14 cells incubated for 48 hrs by sulforhodamine B assay; details: M14, 48 h; outline: as §1
# NCI-H322M = assay: Growth inhibition of human NCI-H322M cells incubated for 48 hrs by sulforhodamine B assay; outline: as §1
# SNB-19 = assay: Growth inhibition of human SNB19 cells incubated for 48 hrs by sulforhodamine B assay; details: SNB-19, 48 h; outline: as §2
# TK-10 = assay: Growth inhibition of human TK10 cells incubated for 48 hrs by sulforhodamine B assay; details: TK-10, 48 h; outline: as §2
# [1] = read-out: LC50 (the source's name)
smiles,measurement,setting,value
C=C1CC[C@@H]2[C@](C)(COC(C)=O)[C@H](OC(C)=O)CC[C@@]2(C)[C@H]1CC(Nc1ccc(S(=O)(=O)Nc2nccs2)cc1)C1=CCOC1=O (some centres not stated),GI50,NCI-H522,1.72 µM
same,TGI,NCI-H522,4.32 µM
same,CC50,NCI-H522; [1],21.2 µM
same,GI50,SW-620,1.85 µM
same,TGI,SW-620,3.98 µM
same,CC50,SW-620; [1],8.55 µM
same,GI50,Hs-578T,10.8 µM
same,LC50,Hs-578T,> 100 µM
same,TGI,Hs-578T,60.4 µM
same,GI50,NCI-H460,10.7 µM
same,TGI,NCI-H460,25.3 µM
same,CC50,NCI-H460; [1],59.9 µM
same,GI50,OVCAR-3,1.88 µM
same,TGI,OVCAR-3,3.64 µM
same,CC50,OVCAR-3; [1],7.06 µM
same,GI50,OVCAR-4,4.53 µM
same,LC50,OVCAR-4,43.9 µM
same,TGI,OVCAR-4,17.7 µM
same,GI50,LOX IMVI,1.59 µM
same,TGI,LOX IMVI,3.31 µM
same,CC50,LOX IMVI; [1],6.92 µM
same,GI50,BT-549,2.43 µM
same,TGI,BT-549,6.5 µM
same,CC50,BT-549; [1],23.1 µM
same,GI50,HT-29,2.17 µM
same,TGI,HT-29,4.7 µM
same,CC50,HT-29; [1],15.8 µM
same,GI50,SK-MEL-2,10.6 µM
same,TGI,SK-MEL-2,24.3 µM
same,CC50,SK-MEL-2; [1],56.1 µM
same,GI50,T47D,3.39 µM
same,TGI,T47D,20.8 µM
same,CC50,T47D; [1],> 100 µM
same,GI50,OVCAR-8,3.14 µM
same,TGI,OVCAR-8,10.8 µM
same,CC50,OVCAR-8; [1],47.7 µM
same,GI50,SR,1.33 µM
same,TGI,SR,> 100 µM
same,CC50,SR; [1],> 100 µM
same,GI50,SF-295,13.8 µM
same,TGI,SF-295,27.2 µM
same,CC50,SF-295; [1],53.8 µM
same,GI50,ACHN,5.99 µM
same,TGI,ACHN,18.9 µM
same,CC50,ACHN; [1],45 µM
same,GI50,MDA-MB-468,1.83 µM
same,TGI,MDA-MB-468,4.43 µM
same,CC50,MDA-MB-468; [1],14.1 µM
same,GI50,UACC-257,2.55 µM
same,TGI,UACC-257,5.61 µM
same,CC50,UACC-257; [1],17.2 µM
same,GI50,CCRF-CEM,2.28 µM
same,TGI,CCRF-CEM,6.76 µM
same,CC50,CCRF-CEM; [1],> 100 µM
same,GI50,OVCAR-5,4.82 µM
same,LC50 (concentration causing net 50% loss of initial cells),OVCAR-5,46.9 µM
same,TGI,OVCAR-5,17.6 µM
same,GI50,PC-3,7.74 µM
same,TGI,PC-3,21.5 µM
same,CC50,PC-3; [1],52.2 µM
same,growth at 10 µM,HOP-92,54%
same,GI50,A498,18.2 µM
same,LC50 (concentration giving net 50% loss of initial cells),A498,58.5 µM
same,TGI,A498,32.6 µM
same,GI50,U-251,1.86 µM
same,TGI,U-251,3.5 µM
same,CC50,U-251; [1],6.57 µM
same,GI50,HL-60(TB),3.01 µM
same,TGI,HL-60(TB),13.3 µM
same,CC50,HL-60(TB); [1],> 100 µM
same,GI50,M14,2.83 µM
same,TGI,M14,10.5 µM
same,CC50,M14; [1],42.2 µM
same,GI50,NCI-H322M,12 µM
same,TGI,NCI-H322M,24.9 µM
same,CC50,NCI-H322M; [1],51.6 µM
same,GI50,SNB-19,4.36 µM
same,TGI,SNB-19,16.1 µM
same,CC50,SNB-19; [1],46 µM
same,GI50,TK-10,9.45 µM
same,TGI,TK-10,21.2 µM
same,CC50,TK-10; [1],46.1 µM
